Legend:
[1] = target: T1, Polyunsaturated fatty acid lipoxygenase ALOX15 (Oryctolagus cuniculus, UniProt P12530); experiment: Inhibitory concentration against isolated rabbit reticulocyte 15-lipoxygenase measured in the presence of linoleic acid
T1 sequence (P12530 whole entry): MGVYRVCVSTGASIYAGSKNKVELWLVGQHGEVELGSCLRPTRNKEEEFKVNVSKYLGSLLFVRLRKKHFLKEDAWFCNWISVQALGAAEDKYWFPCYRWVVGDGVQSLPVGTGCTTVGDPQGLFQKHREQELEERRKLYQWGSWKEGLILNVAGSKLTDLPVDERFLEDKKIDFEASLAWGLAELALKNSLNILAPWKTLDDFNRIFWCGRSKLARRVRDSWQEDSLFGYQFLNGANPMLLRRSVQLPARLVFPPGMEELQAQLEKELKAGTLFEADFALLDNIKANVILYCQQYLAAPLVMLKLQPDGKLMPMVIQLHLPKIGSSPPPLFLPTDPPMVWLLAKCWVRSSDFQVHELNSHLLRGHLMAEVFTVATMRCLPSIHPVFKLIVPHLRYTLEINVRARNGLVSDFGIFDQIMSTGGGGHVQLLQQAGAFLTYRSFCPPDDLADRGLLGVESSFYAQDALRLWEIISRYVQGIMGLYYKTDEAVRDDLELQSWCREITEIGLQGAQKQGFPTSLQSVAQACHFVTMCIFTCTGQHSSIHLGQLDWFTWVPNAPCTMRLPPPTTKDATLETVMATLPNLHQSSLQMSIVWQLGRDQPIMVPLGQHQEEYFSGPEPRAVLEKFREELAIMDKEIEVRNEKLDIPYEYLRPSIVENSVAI
Method in brief: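 15-LO was purified from reticulocytes of phenylhydrazine-treated rabbits. Linoleic acid was the substrate. In a colorimetric assay, the 13-HPODE product oxidizes Fe²⁺ under mildly acidic conditions, and IC50 is derived from this. Many values were also checked spectrophotometrically by the rate of diene formation (A₂₃₄).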

[2] = target: T1, Polyunsaturated fatty acid lipoxygenase ALOX15; experiment: Inhibitory concentration against rabbit reticulocyte 15-lipoxygenase with substrate arachidonic acid
Method in brief: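 Purified rabbit reticulocyte 15-LO, isolated from phenylhydrazine-treated rabbits, with arachidonic acid as the substrate. IC50 comes from a colorimetric read-out in which the 15-HPETE product oxidizes Fe²⁺ under mildly acidic conditions. Many values were also verified by the spectrophotometric diene-formation rate (A₂₃₄).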

[3] = target: T2, Polyunsaturated fatty acid lipoxygenase ALOX12 (Homo sapiens, UniProt P18054); experiment: Inhibitory concentration against human platelet-derived 12-lipoxygenase
T2 sequence (P18054 whole entry): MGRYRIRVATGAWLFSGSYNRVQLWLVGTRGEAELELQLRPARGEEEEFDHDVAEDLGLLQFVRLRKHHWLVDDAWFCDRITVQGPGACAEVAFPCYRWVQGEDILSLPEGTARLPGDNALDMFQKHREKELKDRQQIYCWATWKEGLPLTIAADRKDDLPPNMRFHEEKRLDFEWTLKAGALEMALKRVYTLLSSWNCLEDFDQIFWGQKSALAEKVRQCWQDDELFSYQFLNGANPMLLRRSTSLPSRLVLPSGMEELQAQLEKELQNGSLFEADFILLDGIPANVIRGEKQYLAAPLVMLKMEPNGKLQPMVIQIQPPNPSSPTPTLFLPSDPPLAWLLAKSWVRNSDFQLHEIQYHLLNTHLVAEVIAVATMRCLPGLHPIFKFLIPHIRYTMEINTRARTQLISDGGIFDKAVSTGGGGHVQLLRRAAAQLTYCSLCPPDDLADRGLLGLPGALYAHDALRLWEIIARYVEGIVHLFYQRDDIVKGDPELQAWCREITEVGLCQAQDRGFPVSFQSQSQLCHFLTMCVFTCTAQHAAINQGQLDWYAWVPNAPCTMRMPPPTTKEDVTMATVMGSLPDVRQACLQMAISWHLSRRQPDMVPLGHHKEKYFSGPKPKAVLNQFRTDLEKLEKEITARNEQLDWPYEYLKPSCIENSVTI

[4] = target: T3, Polyunsaturated fatty acid 5-lipoxygenase (Homo sapiens, UniProt P09917); experiment: Inhibitory concentration against human 5-lipoxygenase
T3 sequence (P09917 whole entry): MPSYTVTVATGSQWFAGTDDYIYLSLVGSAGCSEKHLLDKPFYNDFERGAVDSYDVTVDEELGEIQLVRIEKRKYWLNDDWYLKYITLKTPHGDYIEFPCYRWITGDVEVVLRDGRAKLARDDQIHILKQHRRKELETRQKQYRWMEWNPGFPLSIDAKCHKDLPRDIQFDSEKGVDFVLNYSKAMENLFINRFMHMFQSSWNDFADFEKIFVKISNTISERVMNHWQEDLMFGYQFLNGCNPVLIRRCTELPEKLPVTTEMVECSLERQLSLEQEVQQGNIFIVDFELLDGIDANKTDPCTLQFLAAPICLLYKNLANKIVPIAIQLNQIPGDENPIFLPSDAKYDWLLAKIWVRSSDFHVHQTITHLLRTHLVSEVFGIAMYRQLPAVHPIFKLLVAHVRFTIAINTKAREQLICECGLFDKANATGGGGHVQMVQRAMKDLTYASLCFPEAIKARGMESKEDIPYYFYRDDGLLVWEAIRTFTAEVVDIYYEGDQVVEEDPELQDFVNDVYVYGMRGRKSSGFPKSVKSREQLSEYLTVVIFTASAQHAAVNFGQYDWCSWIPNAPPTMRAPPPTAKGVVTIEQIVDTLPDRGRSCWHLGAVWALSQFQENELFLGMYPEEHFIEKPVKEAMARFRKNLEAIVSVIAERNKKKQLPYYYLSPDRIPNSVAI
Method in brief: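 Recombinant human 5-LO enzyme. Inhibition was followed by oxidation of arachidonic acid as the substrate. IC50 values were determined.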

CCCCCc1ccc(S(=O)(=O)NC(C)Cc2c[nH]c3ccccc23)cc1 (centres undefined)
IC50 [1]: 1600 nM

CCCCc1ccc(-c2ccc(S(=O)(=O)NCCc3c[nH]c4ccccc34)cc2)cc1
IC50 [2]: 200 nM | IC50 [1]: 530 nM

CCCCCc1ccc(S(=O)(=O)N2CCC(c3c[nH]c4ccccc34)C2)cc1 (centres undefined)
IC50 [1]: > 10000 nM

CCCCCc1ccc(S(=O)(=O)NCCc2c[nH]c3cc(F)ccc23)cc1
IC50 [2]: 2900 nM

CCCCCc1ccc(S(=O)(=O)NCCc2c[nH]c3c(C)cccc23)cc1
IC50 [2]: 3300 nM

CC1=C(CC/C(C)=C/CC/C(C)=C/Cc2cc(O)ccc2O)C(C)(C)CCC1 [JASPAQUINOL]
IC50 [1]: 300 nM

O=S(=O)(NCCCc1c(-c2cc3ccccc3o2)[nH]c2ccccc12)c1ccc(-c2ccccc2)cc1
IC50 [2]: 17 nM | IC50 [1]: 8 nM

O=C(Nc1ccccc1)c1ccc(S(=O)(=O)NCCc2c(-c3cc4ccccc4o3)[nH]c3ccccc23)cc1
IC50 [2]: 51 nM | IC50 [1]: 15 nM

COc1ccc(-c2ccc(S(=O)(=O)NCCc3c[nH]c4ccccc34)cc2)cc1
IC50 [2]: 1090 nM | IC50 [1]: 1500 nM

CCCCc1ccc(S(=O)(=O)NCCc2c[nH]c3ccccc23)cc1
IC50 [2]: 4000 nM | IC50 [1]: 3070 nM

CCCCCc1ccc(S(=O)(=O)NCCc2c(-c3ccc(Cl)cc3)[nH]c3ccccc23)cc1
IC50 [3]: > 10 µM | IC50 [2]: 120 nM | IC50 [4]: > 3 µM | IC50 [1]: 32 nM

Cc1ccc(-c2ccc(S(=O)(=O)NCCc3c[nH]c4ccccc34)cc2)cc1
IC50 [2]: 470 nM

Cc1ccccc1-c1ccc(S(=O)(=O)NCCc2c[nH]c3ccccc23)cc1
IC50 [2]: 460 nM | IC50 [1]: 920 nM

CCc1ccc(S(=O)(=O)NCCc2c[nH]c3ccccc23)cc1
IC50 [2]: > 10000 nM | IC50 [1]: > 10000 nM

CCCCCc1ccc(S(=O)(=O)NCCc2c(-c3cnc4ccccc4c3)[nH]c3ccccc23)cc1
IC50 [2]: 50 nM | IC50 [1]: 13 nM

CCCCc1ccc(S(=O)(=O)NCCc2c(-c3ccc(OC)cc3)[nH]c3ccccc23)cc1
IC50 [1]: 110 nM

CN(C)CCN(C)C(=O)c1ccc(S(=O)(=O)NCCc2c(-c3cc4ccccc4o3)[nH]c3ccccc23)cc1
IC50 [2]: 382 nM | IC50 [1]: 76 nM

CC(C)(C)c1ccc(-c2ccc(S(=O)(=O)NCCc3c[nH]c4ccccc34)cc2)cc1
IC50 [2]: 230 nM | IC50 [1]: 270 nM

CCCCCc1ccc(S(=O)(=O)NCCc2c[nH]c3ccc(F)cc23)cc1
IC50 [2]: 6300 nM

COc1ccc(-c2[nH]c3ccccc3c2CCNS(=O)(=O)c2ccc(-c3ccccc3)cc2)cc1
IC50 [2]: 247 nM | IC50 [1]: 27 nM

CCCc1ccc(S(=O)(=O)NCCc2c[nH]c3ccccc23)cc1
IC50 [2]: 3200 nM | IC50 [1]: 3130 nM

Cc1cccc(-c2ccc(S(=O)(=O)NCCc3c[nH]c4ccccc34)cc2)c1
IC50 [2]: 320 nM | IC50 [1]: 450 nM

O=S(=O)(NCCc1c(-c2cc3ccccc3o2)[nH]c2ccccc12)c1ccc(Br)cc1
IC50 [2]: 161 nM | IC50 [1]: 30 nM

O=C(NC1CCCCC1)c1ccc(S(=O)(=O)NCCc2c(-c3cc4ccccc4o3)[nH]c3ccccc23)cc1
IC50 [2]: 34 nM | IC50 [1]: 12 nM

CCCCCc1ccc(S(=O)(=O)NCCc2c[nH]c3cc(C(=O)OC)ccc23)cc1
IC50 [2]: 472 nM | IC50 [1]: 236 nM

Source: ChEMBL document CHEMBL1142013, “Tryptamine and homotryptamine-based sulfonamides as potent and selective inhibitors of 15-lipoxygenase” (Bioorg Med Chem Lett, 2005)
